DENV2 CPE rescue – inhibitors of DENV2 cytopathic effect, primary screen, cell-based, plate reader, single concentration | DENV2-infected cells, cytopathic effect rescue | CPE inhibition, % at 9.99 µM | hit rate 1.7% among 350,000 | AID 651640, 2012; in the data active = CPE inhibition above about 20%, passing the limit was not always enough; inconclusive = no clear call, values can overlap the other calls; tested in BHK-21 cells;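 note: 0% = median of neutral control wells and 100% = median of positive control wells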
E-sel inducer – E-selectin induction in HUVECs, primary screen, imaging, HUVEC, immunofluorescence imaging, single point | P16581 | normalized: neutral wells 0, TNF-alpha wells 100 | activation, % at 7.58 µM | hit rate 0.37% among 260,000;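 active = mean E-selectin-positive cell signal at least 10% of the positive control, reached in at least 60% of replicates, without over 20% cell loss; inconclusive = no rule given, readout overlaps actives, possibly toxicity-flagged; inactive = the rest, including those meeting only one limit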
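Read-out basis: % PE-positive cells; Test system: HUVEC primary endothelial cells; Technique: immunofluorescence imaging; Dosing: single-point compound dose.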
PglD inh – C. jejuni PglD acetyltransferase inhibitors, primary screen, biochemical, DTNB colorimetric, single point; inhibition, % at 12.5 µM; purified PglD enzyme, DTNB colorimetric CoA detection; hit rate 0.098% among 360,000; UDP-N-acetylbacillosamine N-acetyltransferase PglD (Campylobacter jejuni); in the data active = inhibition above about 16%, passing the limit was not always enough; inconclusive = no clear call, values can overlap the other calls
SIRT5 inh – SIRT5 desuccinylase inhibitors, primary screen, biochemical, fluorescence imaging, single point, set 5; inhibition, % at 15 µM; hit rate 1.1% among 330,000; NAD-dependent protein deacylase sirtuin-5, mitochondrial (Homo sapiens), Q9NXA8; Purified SirT5, succinyl-peptide AMC, trypsin-coupled fluorescence; AID 652115, 2013; in the data active = inhibition above about 15%; inconclusive = no clear call, values can overlap the other calls
Target sequence (Q9NXA8 whole entry, looked up): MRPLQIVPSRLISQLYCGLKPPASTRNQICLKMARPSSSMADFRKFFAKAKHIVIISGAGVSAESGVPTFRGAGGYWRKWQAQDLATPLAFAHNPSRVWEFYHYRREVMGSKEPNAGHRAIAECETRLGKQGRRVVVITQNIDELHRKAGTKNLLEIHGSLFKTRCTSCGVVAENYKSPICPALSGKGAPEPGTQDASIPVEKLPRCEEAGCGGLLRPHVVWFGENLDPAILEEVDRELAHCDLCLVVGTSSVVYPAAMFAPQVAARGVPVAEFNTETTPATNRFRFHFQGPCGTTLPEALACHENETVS
ERAP1 HTS inh – human ERAP1 aminopeptidase inhibitors, primary screen, biochemical, single point, plate reader | Endoplasmic reticulum aminopeptidase 1 (Homo sapiens), Q9NZ08 | recombinant ERAP1, Leu-AMC fluorescence, 60 min | inhibition, % at 10.7 µM | hit rate 0.15% among 340,000 | AID 652197, 2013;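 active = mean replicate inhibition of at least 30%, or all replicates individually reaching that 30% level; inactive = mean below 30% and not every replicate reaching it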;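 note: 0% = neutral control wells and 100% = L-leucinethiol positive control wells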
* = called active by the depositor; ? = inconclusive; . = no result given. Sampled rows, rich in hits. Any-hit rate of the full collection: about 2.5%.

SMILES	DENV2 CPE rescue	E-sel inducer	PglD inh	SIRT5 inh	ERAP1 HTS inh
OCCOCCNc1ncnc2sc(-c3ccccc3)cc12	.	.	-6	.	.
CO[C@@H]1CN(C)C(=O)c2ccc(NC(=O)NC(C)C)cc2OC[C@H](C)N(C(=O)CC2CC2)C[C@H]1C	32*	0	1	-2	-7
COCCN1Cc2cccc(C(=O)Nc3cc(C)cc(C)c3)c2C1=O	.	.	17	.	.
O=[N+]([O-])c1cccc(/C=C/c2ccccn2)c1	?	.	-2	24*	-2
COc1ccc2nc(NC(=O)c3ccc([N+](=O)[O-])o3)sc2c1	21*	0	3	2	3
Cc1ccc(C)c(NC(=O)CN(C)C(=O)c2ccncc2)c1	7	.	-2	3	-3
Cc1ccc(-c2nc3ccc(Cl)cn3c2Cc2ccccc2C(F)(F)F)cc1	-4	0	-2	-2	0
O=C(Nc1cc(F)ccc1F)N1CC(=O)N2[C@@H](CO)[C@H](c3ccc(C#CC4CCCCC4)cc3)[C@@H]2C1	-7	-1	.	18*	-3
C[C@H](CO)N1C[C@H](C)[C@@H](CN(C)S(=O)(=O)c2ccc(Cl)cc2)OCCCC[C@H](C)Oc2ccc(NS(=O)(=O)c3ccc(F)cc3)cc2C1=O	-6	.	2	-2	4
Cc1ccc(COc2ccc(/C=N/O)cc2)cc1	2	107*	.	-4	-1
Cc1ccc2ccc(C(Nc3ccccc3)c3ccc(C(C)C)cc3)c(O)c2n1 (stereo unspecified)	-5	0	.	-5	-5
COC1CCN(Cc2c(C(=O)N3C[C@@H](C)O[C@@H](C)C3)nc3ccc(Cl)cn23)CC1	-1	0	-2	4	-3
C[C@@H]1CN([C@H](C)CO)C(=O)c2cc(NS(=O)(=O)c3ccccc3)ccc2O[C@@H](C)CCCCO[C@@H]1CN(C)S(=O)(=O)c1ccc(Cl)cc1	-1	0	5	-1	5
C[C@@H]1CN([C@H](C)CO)S(=O)(=O)c2ccc(C3=CCCCC3)cc2O[C@H]1CN(C)C(=O)c1ccc(F)cc1	-9	0	-4	14	3
O=C(N/N=C\c1ccc([N+](=O)[O-])o1)c1cncc(Br)c1	5	0	1	21*	.
CCN1[C@H](C(=O)NCc2ccccc2)[C@@H](CO)[C@@H]2Cn3c(ccc(-c4cccnc4)c3=O)[C@@H]21	-12	0	-1	0	0
Cc1ccc(CNc2nc3ccccc3n2C)o1	-5	.	-7	-1	1
Cc1ccccc1-c1nc(-c2ccc(Br)o2)no1	0	0	-1	1	0
O=C(Nc1ccnn1C1CCN(Cc2ccc(Cl)cc2)CC1)C1CCCC1	-5	0	-1	-3	-1
O=C(C[C@H]1CC[C@H]2[C@@H](COC[C@@H](O)CN2C(=O)c2ccccc2)O1)Nc1ccc(-c2ccccc2)cc1	-6	.	2	3	-5
Cc1nn(CC(=O)Nc2cc(S(=O)(=O)N(C)C)ccc2Cl)c(C)c1[N+](=O)[O-]	.	1	-5	.	.
COc1ccc(S(=O)(=O)N(C)C[C@H]2OCCCC[C@@H](C)Oc3ccc(NS(=O)(=O)c4cccs4)cc3C(=O)N([C@@H](C)CO)C[C@H]2C)cc1	23*	1	-2	14	2
O=C(Nc1cccc(Cl)c1)N1C[C@H]2[C@@H](c3ccccc31)[C@H](CO)N2CC1CCCCC1	-32	0	4	-2	0
CC1CCCC(C)N1S(=O)(=O)c1ccc(Cl)cc1 (stereo unspecified)	0	0	-5	-3	1
O=C(N/N=C/C(Br)=C\c1ccccc1)c1cccs1	3	.	8	20*	.
SMILES	DENV2 CPE rescue	E-sel inducer	PglD inh	SIRT5 inh	ERAP1 HTS inh
CC(=O)NCCCC[C@@H]1NC(=O)[C@@H]2C[C@H](C(=O)NCc3ccc(F)cc3)[C@H](c3ccc(O)cc3)N2C1=O	20*	.	1	-1	-2
C[C@@H]1CN([C@@H](C)CO)S(=O)(=O)c2ccc(C#Cc3ccc(F)cc3)cc2O[C@H]1CN(C)S(=O)(=O)c1ccc(F)cc1	-3	1	-2	23*	-4
O=C(/C=C/c1ccc2c(c1)OCO2)Nc1cccnc1	-1	18	.	-17	3
Cc1ccc(OCc2nc(-c3ccccn3)no2)cc1	7	.	-2	16*	-1
CC=Cc1ccc2n(c1=O)C[C@@H]1[C@@H](CO)[C@H](C(=O)NCC)[C@H]2N1Cc1cccc(Cl)c1 (mixture of isomers)	2	0	-5	-13	1
COc1ccc(NC(=O)N(C)C[C@@H]2Oc3ccc(NC(=O)Nc4ccc(C(F)(F)F)cc4)cc3CC(=O)N([C@H](C)CO)C[C@@H]2C)cc1	53*	0	-1	1	2
COc1ccc(S(=O)(=O)Nc2ccc3c(c2)C(=O)N([C@@H](C)CO)C[C@H](C)[C@H](CN(C)S(=O)(=O)c2ccc(Cl)cc2)OCCCC[C@@H](C)O3)cc1	-5	0	0	22*	1
C[C@H]1CN([C@@H](C)CO)C(=O)c2cc(NC(=O)Nc3ccc4c(c3)OCO4)ccc2O[C@@H]1CN(C)S(=O)(=O)c1ccc(F)cc1	10	50*	3	2	-2
Cn1nc(C(=O)NNC(=O)c2cccc(Cl)c2)c2ccccc2c1=O	67*	.	-3	1	-4
COc1ccc(CN(C)C[C@@H]2Oc3ccc(NC(=O)Nc4ccc(F)cc4)cc3CC(=O)N([C@@H](C)CO)C[C@@H]2C)cc1	3	62*	2	2	-2
COc1ccc2nc(N(CCN(C)C)C(=O)c3ccc4ncsc4c3)sc2c1	5	0	-2	0	7
Cc1c(C(=O)Nc2ccc(F)cc2)c2ccccn2c1CCc1ccncc1	-7	.	.	1	-3
Cc1cc(C)cc(CC(=O)N2CCC2(C)C(=O)NS(=O)(=O)c2ccccc2)c1 (stereo unspecified)	-4	2	-4	-4	1
C[C@H]1CN([C@@H](C)CO)C(=O)c2cc(NC(=O)C3CC3)ccc2O[C@H]1CN(C)S(=O)(=O)c1cn(C)cn1	2	0	-3	29*	1
C[C@@H]1CN([C@@H](C)CO)C(=O)c2cccc(NC(=O)c3nc4ccccc4s3)c2O[C@H]1CN(C)Cc1ccc(C(F)(F)F)cc1	-3	1	3	22*	-1
O=C(CN1C2=NCCCN2c2ccccc21)c1ccc2c(c1)OCO2	2	.	-10	-2	6
CCNC(=O)C1(C)CCN(Cc2noc(-c3c(C)noc3C)n2)C1 (stereo unspecified)	45*	0	2	-3	9
C#CCN1CCc2onc(-c3ccccc3OC)c2C1=O	-7	0	3	-3	-6
C[C@H]1CCCCO[C@H](CN(C)C(=O)CCCN(C)C)[C@@H](C)CN([C@@H](C)CO)C(=O)c2cc(NC(=O)c3ccccc3)ccc2O1	53*	3	0	0	-9

Screening data from PubChem.
